Assay results pooled from the literature.
Each line is one published result; the experiments were not run side by side.
P2RY14: P2Y purinoceptor 14 (P2RY14, Homo sapiens, UniProt Q15391)
IRAK4: Interleukin-1 receptor-associated kinase 4 (IRAK4, Homo sapiens, UniProt Q9NWZ3)

Cn1nccc1-c1ccc(-c2cc(C(=O)O)cc3cc(-c4ccc(C(F)(F)F)cc4)ccc23)cc1 — IC50 (P2RY14; ligand displacement in cells, flow cytometry): 49.1 nM
O=C(NO)c1ccc(Cn2cnc3c(Nc4ccc(Cl)cc4)ncnc32)cc1 — IC50 (Histone deacetylase 3 (HDAC3, Homo sapiens, UniProt O15379); enzyme activity, inhibitor, fluorescence): 15.1 nM
CC(C)OC(=O)[C@H](Cc1c[nH]c2ccccc12)NC(=O)c1cccs1 — IC50 (P2RY14; cAMP, antagonist): 45.8 nM
c1coc(-c2n[nH]cc2-c2ccnc3ccccc23)c1 — IC50 (TGF-beta receptor type-1 (TGFBR1, Homo sapiens, UniProt P36897); enzyme activity, inhibitor, radiometric): 1100 nM
Nc1ncnc2c1ncn2[C@@H]1O[C@H](CSCC[C@H](N)C(=O)O)[C@@H](O)[C@H]1O — IC50 (Histone-lysine N-methyltransferase, H3 lysine-36 specific (NSD1, Homo sapiens, UniProt Q96L73); enzyme activity, inhibitor): 6260 nM
CC(C)OC(=O)[C@H](Cc1c[nH]c2ccccc12)NC(=O)c1ccc2nccnc2c1 — IC50 (P2RY14; cAMP, antagonist): 9.8 nM
OCc1ccc(Nc2ncc(Cl)c(Nc3ccccc3-c3nccs3)n2)cc1 — IC50 (IRAK4; enzyme activity, inhibitor, radiometric): 26.4 nM
COC(=O)/C=C/c1ccc(OCCN(C)c2ccccc2)cc1 — IC50 (Fatty acid CoA ligase Acsl3 (ACSL3, Homo sapiens, UniProt O95573); enzyme activity, inhibitor): > 50000 nM
O=C(N[C@@H](Cc1c[nH]c2ccccc12)C(=O)O)c1ccco1 — IC50 (P2RY14; cAMP, antagonist): 23.4 nM
Cn1ccc(-c2ccc(-c3cc(C(=O)O)cc4cc(-c5ccc(C(F)(F)F)cc5)ccc34)cc2)n1 — IC50 (P2RY14; ligand displacement in cells, flow cytometry): 35.5 nM
Cn1cc(C2=C(c3cn(CCCSC(=N)N)c4ccccc34)C(=O)NC2=O)c2ccccc21 — IC50 (Homeodomain-interacting protein kinase 1 (HIPK1, Homo sapiens, UniProt Q86Z02); enzyme activity, inhibitor): 2900 nM
CNC(=O)c1ccccc1Nc1nc(Nc2ccc(CC(F)F)cc2)ncc1Cl — IC50 (IRAK4; enzyme activity, inhibitor, radiometric): 74.8 nM
CC(C)(C)NS(=O)(=O)c1cccc(C(=O)N2CC3(CCC4(CC4)CC3)c3cc(NS(C)(=O)=O)ccc32)c1 — IC50 (Kinesin-like protein KIF11 (KIF11, Homo sapiens, UniProt P52732); ATPase activity, inhibitor): > 100000 nM
CS(=O)(=NC#N)c1ccccc1Nc1nc(Nc2ccc(CO)nc2)ncc1Cl (stereo not shown) — IC50 (IRAK4; enzyme activity, inhibitor, radiometric): 18.9 nM
Cc1ccc(OCC(=O)N[C@@H](Cc2c[nH]c3ccccc23)C(=O)OC(C)C)cc1 — IC50 (P2RY14; cAMP, antagonist): 1.2 nM
OCc1ccc(Nc2ncc(Cl)c(Nc3ccccc3-c3ncc[nH]3)n2)cc1 — IC50 (IRAK4; enzyme activity, inhibitor, radiometric): 84.9 nM
COc1ccc(OCC(=O)N[C@@H](Cc2c[nH]c3ccccc23)C(=O)OC(C)C)cc1 — IC50 (P2RY14; cAMP, antagonist): 15.6 nM
CNC(=O)c1ccccc1Nc1nc(Nc2ccc(CO)nc2)ncc1Cl — IC50 (IRAK4; enzyme activity, inhibitor, radiometric): 20.8 nM
O=C(O)c1cc(-c2ccc(-c3ccc(Cl)s3)cc2)c2ccc(-c3ccc(C(F)(F)F)cc3)cc2c1 — IC50 (P2RY14; ligand displacement in cells, flow cytometry): 2040 nM
C#Cc1cnc(Nc2ccc(CO)cc2)nc1Nc1ccccc1C(=O)NC — IC50 (IRAK4; enzyme activity, inhibitor, radiometric): 0.51 nM
O=C(O)c1cc(-c2ccc(-n3ccnn3)cc2)c2ccc(-c3ccc(C(F)(F)F)cc3)cc2c1 — IC50 (P2RY14; ligand displacement in cells, flow cytometry): 24.4 nM
CNC(=O)c1ccccc1Nc1nc(Nc2ccc(CO)cc2)ncc1C1CC1 — IC50 (IRAK4; enzyme activity, inhibitor, radiometric): 3 nM
c1c(N2CCCC2)nc(N2CCCC2)nc1N1CCNCC1 — IC50 (Caspase-1 (CASP1, Homo sapiens, UniProt P29466); enzyme activity, inhibitor; with preincubation): 233 nM
CS(=O)(=O)c1ccccc1Nc1nc(Nc2ccnc(CO)c2)ncc1Cl — IC50 (IRAK4; enzyme activity, inhibitor, radiometric): 106 nM
O=C(O)c1cc(-c2ccc(-n3ccnn3)cc2)cc(-n2cc(-c3ccc(C(F)(F)F)cc3)nn2)c1 — IC50 (P2RY14; ligand displacement in cells, flow cytometry): 2030 nM
